This is a sample that favours compounds with a hit; in the whole collection about 4.1% have one here.
KCNQ1 pot – potentiates or activates the human KCNQ1 potassium channel; P51787; CHO-K1 KCNQ1, thallium flux FluxOR fluorescence; stronger effect = higher value; B-score at 10 µM; hit rate 0.35% among 310,000;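 active = fluorescence ratio B-score, a plate-corrected score, at least three library SD, with initial intensity B-score within 5 SD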
Target sequence (P51787 whole entry, looked up): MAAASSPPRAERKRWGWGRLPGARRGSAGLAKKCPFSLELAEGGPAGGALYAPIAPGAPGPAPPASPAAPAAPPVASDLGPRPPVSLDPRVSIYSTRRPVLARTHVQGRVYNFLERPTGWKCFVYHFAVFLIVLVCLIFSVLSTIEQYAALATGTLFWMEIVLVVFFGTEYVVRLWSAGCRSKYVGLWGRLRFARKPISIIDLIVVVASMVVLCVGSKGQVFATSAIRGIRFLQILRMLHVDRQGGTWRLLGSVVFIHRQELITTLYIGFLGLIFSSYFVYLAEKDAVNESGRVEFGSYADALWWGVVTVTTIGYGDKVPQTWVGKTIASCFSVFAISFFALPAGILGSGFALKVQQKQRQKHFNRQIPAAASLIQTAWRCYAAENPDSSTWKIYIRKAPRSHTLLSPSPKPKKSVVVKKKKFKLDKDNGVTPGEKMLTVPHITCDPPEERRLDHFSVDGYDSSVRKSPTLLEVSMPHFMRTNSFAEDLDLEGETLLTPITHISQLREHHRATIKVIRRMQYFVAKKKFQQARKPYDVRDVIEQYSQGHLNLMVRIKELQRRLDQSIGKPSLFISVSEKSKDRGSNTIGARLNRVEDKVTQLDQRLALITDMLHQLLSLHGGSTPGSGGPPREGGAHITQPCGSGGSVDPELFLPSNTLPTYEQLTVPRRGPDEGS
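Assay system: CHO-K1 cells stably expressing KCNQ1; Medium: assay buffer with matched DMSO; Also added: K+/Tl+ depolarizing stimulus; Dosing: single dose; Timing: dye 90 min, compound 20 min, room temperature; Measured by: kinetic FluxOR thallium fluorescence, 10-s 1-Hz baseline, 110-s post-stimulus read; Read-out: peak-minus-minimum fluorescence over initial fluorescence, negative-control normalized, B-scored.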
Cl transport mod – KCC2 (human) Cl- transport modulation. KCC2 cells, thallium flux FluoZin-2 fluorescence. B-score of Tl+ flux slope (higher = more flux/activation; lower = inhibition) at 10 µM. hit rate 2.2% among 190,000;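 active = thallium flux slope and its plate-corrected score both differing from the plate sample mean at a set confidence after two filtering rounds, in either direction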;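 note: slope of fluorescence scaled to starting intensity during 10 to 20 s after thallium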
hERG protect – shields human hERG channel from block by proarrhythmic agents; CHO-hERG, FluxOR thallium flux, dofetilide IC70 present; AID 1511; activation (rescue from dofetilide block), less the hit threshold, % at 10 µM; Q12809; hit rate 0.51% among 310,000;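 active = activation above the mean of controls blocked by dofetilide plus 5 SD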;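 note: thallium influx through hERG after potassium depolarization seen as dye fluorescence rise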
KCNK3 block – human KCNK3 channel inhibition, primary screen. CHO-KCNK3 thallium flux, FluxOR fluorescence; stronger effect = lower value. B-score at 10 µM. hit rate 0.84% among 340,000. AID 602410;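 active = B-score under library mean minus 4 SD, starting fluorescence ratio at most library mean plus 5 SD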;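 note: more negative B-score means stronger inhibition of thallium flux through KCNK3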
KCNQ1 block – blocks the human KCNQ1 potassium channel; P51787; CHO-K1 KCNQ1, FluxOR thallium flux fluorescence; stronger effect = higher value; B-score at 10 µM; hit rate 1.3% among 310,000; AID 2642;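 active = compounds whose thallium flux B-score, printed positive for inhibition, exceeds three library SD while starting fluorescence stays within three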;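 note: channel opened by potassium depolarization with thallium stimulus after 20 min compound exposure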
KCNK9 block – blocks the human KCNK9 two-pore domain potassium channel | Q9NPC2 | HEK293 KCNK9, FluxOR thallium flux fluorescence; stronger effect = lower value | B-score at 10 µM | hit rate 1.2% among 310,000 | AID 488922;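 active = ratio B-score over 3 SD below the library mean, with starting fluorescence within 5 SD of its mean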;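 note: negative B-score means less thallium flux so channel inhibition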
KCC2 secondary – confirmation of human KCC2 transport modulators | shares compounds with Cl transport mod | HEK293-KCC2, thallium flux, FluoZin2 fluorescence; stronger effect = higher value | normalised thallium flux (F/F0 slope) at 10 µM | hit rate 15% among 3,700 | AID 1713;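 active = thallium flux slope above the same plate's solvent-only control mean plus 3 SD; inconclusive = the two replicate wells disagree; inactive = no significant difference from solvent-only control wells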
KCC2 bumet counter – thallium flux persisting under bumetanide in KCC2 cells, counter-screen secondary assay | shares compounds with Cl transport mod | HEK293-KCC2 + bumetanide/ouabain, thallium flux FluoZin2; stronger effect = higher value | normalized thallium flux at 10 µM | hit rate 49% among 3,700 | AID 1714;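 active = thallium entry rate above the same plate's blocked-transporter control wells by more than 3 SD; inconclusive = the two repeat wells disagree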;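 note: raw slope of fluorescence over initial fluorescence between 10 and 20 s after thallium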
KCC2 sec2 – confirmation of human KCC2 transport modulators | hit rate 23% among 3,700 | normalized thallium flux at 10 µM | shares compounds with Cl transport mod | HEK293-KCC2, thallium flux FluoZin2 fluorescence; actives lie on both sides; F/F0 rise rate, 10–20 s post-thallium;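 active = thallium flux slope more than 3 SD above or below the plate's solvent-only control mean, mostly below; inconclusive = the two repeat wells disagreed; inactive = no significant shift from solvent-only controls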;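 note: raw slope with 0.1% DMSO as baseline and bumetanide as block control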
HEK counter1 – counter-screen for KCC2 modulators: effect in parental HEK293 cells; shares compounds with Cl transport mod; thallium flux FluoZin2, ouabain; baseline-ratio fluorescence slope, 10–20 s after thallium; thallium flux rate (normalised fluorescence) at 10 µM; hit rate 46% among 3,700; AID 1716;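 active = thallium flux rate significantly above the same plate's solvent-only control wells, beyond their mean plus 3 SD; inconclusive = the two replicate wells gave conflicting results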
KCC2 ouabain – confirmation of human KCC2 modulators with ouabain. raw Tl+ flux slope (below DMSO = inhibition, above = activation) at 10 µM. hit rate 48% among 3,700. shares compounds with Cl transport mod. AID 1717. HEK293-KCC2, thallium flux FluoZin2 fluorescence; bidirectional: low = inhibitor, high = activator;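 active = thallium flux slope beyond 3 SD from same-plate DMSO control mean in most replicates, usually higher, sometimes lower; inconclusive = repeat tests gave conflicting results; inactive = no significant difference from controls in most replicates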;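 note: slope of initial-normalized fluorescence between seconds 10 and 20 after thallium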
HEK293 Tl flux2 – acts in parental HEK cells, second KCC2 counter-screen | shares compounds with Cl transport mod | thallium flux slope at 10 µM | HEK293 parental, thallium flux FluoZin-2 fluorescence slope | hit rate 33% among 3,700 | AID 1718;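 active = thallium flux slope above the same plate's solvent-control mean plus 3 SD in both duplicate wells; inconclusive = duplicate wells that disagreed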;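 note: run without ouabain in cells lacking the KCC2 cotransporter; slope of fluorescence scaled to its starting value between 10 and 20 s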
Active calls of the source: *.

COc1ccc(C(=O)NC2CCCCC2)cc1S(=O)(=O)N1CCCC1 was read as KCNQ1 pot inactive, Cl transport mod 7.5*, hERG protect -10, KCNK3 block inactive, KCNQ1 block inactive, KCNK9 block inactive, KCC2 secondary 0.0098, KCC2 bumet counter inconclusive, KCC2 sec2 0.036, HEK counter1 0.0074, KCC2 ouabain 0.023 and HEK293 Tl flux2 0.011.
For CCCCCn1c(Br)nc2c1c(=O)n(CC(N)=O)c(=O)n2C the results were KCNQ1 pot inactive, Cl transport mod 0.21, hERG protect -12, KCNK3 block inactive, KCNQ1 block inactive and KCNK9 block inactive.
`O=C(c1ccccc1)c1ccc(Cn2cc(-c3ccccc3)nn2)cc1` gave KCNQ1 pot inactive, hERG protect -14, KCNK3 block inactive, KCNQ1 block inactive and KCNK9 block inactive.
For COC1=C/C(=C/c2c(N)n3nc(-c4ccc(C)cc4)sc3nc2=O)C=CC1=O the results were Cl transport mod 9.8*, KCNK3 block inactive, KCC2 secondary 0.0065, KCC2 bumet counter 0.063*, KCC2 sec2 inconclusive, HEK counter1 0.083*, KCC2 ouabain inconclusive and HEK293 Tl flux2 0.024*.
Screening CN(Cc1cccs1)C(=O)CCCc1c[nH]c2ccccc12 returned KCNQ1 pot inactive, Cl transport mod -1.6, hERG protect -16, KCNK3 block inactive, KCNQ1 block inactive and KCNK9 block inactive.
`CCCn1c(=O)c(C(=O)Nc2ncccc2C)c(O)c2ccccc21` gave KCNQ1 pot inactive, Cl transport mod 0.2, hERG protect -6, KCNK3 block inactive, KCNQ1 block inactive and KCNK9 block inactive.
For Cc1cc(=O)[nH]c(SCC(=O)Nc2nc(-c3ccccc3)cs2)n1 the results were KCNQ1 pot inactive, Cl transport mod -7.1*, hERG protect -10, KCNK3 block inactive, KCNQ1 block inactive, KCNK9 block inactive, KCC2 secondary 0.0079, KCC2 bumet counter 0.0063, KCC2 sec2 0.034, HEK counter1 0.0038, KCC2 ouabain 0.015* and HEK293 Tl flux2 0.011.
Clc1ccccc1CN(Cc1ccccc1)C(c1cccs1)c1nnnn1C1CCCC1 (stereo not drawn) was read as KCNQ1 pot inactive, Cl transport mod 0.47, hERG protect -4, KCNK3 block inactive, KCNQ1 block inactive and KCNK9 block inactive.
For O=C(COC(=O)c1cccs1)NCCCc1ccccc1 the results were KCNQ1 pot inactive, Cl transport mod -0.83, hERG protect -12, KCNK3 block inactive, KCNQ1 block inactive and KCNK9 block inactive.
`O=C(Cc1csc(N2CCOCC2)n1)N/N=C/c1ccccc1C(=O)O` gave KCNQ1 pot inactive, hERG protect -3, KCNK3 block inactive, KCNQ1 block inactive and KCNK9 block inactive.
